LMPTP block: LMPTP (human) inhibition | recombinant LMPTP-A, OMFP fluorogenic substrate, fluorescence intensity | 360,000 compounds, 0.22% hits | inhibition, % at 20 µM;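 active = compounds that cut the enzyme signal by at least half of the control window in the single-dose screen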;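 note: plate controls were DMSO wells with enzyme plus substrate for no effect and substrate without enzyme for full effect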
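test system = LMPTP-A | amount = 0.625 nM LMPTP-A final | reagent = fluorogenic phosphatase substrate OMFP at 400 µM final | incubation = 50 min at room temperature | benchmarks = no-enzyme low control, uninhibited high control | medium = Bis-Tris pH 6.0, DTT, detergent | signal = fluorescence intensity of OMFP turnover product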
SUMO1-SIM PPI: SUMO1-SIM interaction modulation; 360,000 compounds, 0.33% hits; SUMO1 binding to a labelled peptide, TR-FRET, 1 h; inhibition, % at 20 µM; in the data active = inhibition above about 37%
Target sequence (P63165 whole entry, looked up): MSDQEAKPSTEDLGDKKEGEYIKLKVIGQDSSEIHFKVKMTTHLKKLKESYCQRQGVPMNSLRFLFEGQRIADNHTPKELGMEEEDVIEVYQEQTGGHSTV
STEP inh: blocks human striatal-enriched tyrosine phosphatase; P54829; recombinant STEP, OMFP fluorogenic substrate, fluorescence; inhibition, % at 20 µM; 360,000 compounds, 0.25% hits;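 active = inhibition at 20 µM, scaled per plate between control wells, above about 37%, limit read from the data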;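 note: 0% = DMSO with enzyme and substrate and 100% = substrate only without enzyme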
Target sequence (P54829 whole entry, looked up): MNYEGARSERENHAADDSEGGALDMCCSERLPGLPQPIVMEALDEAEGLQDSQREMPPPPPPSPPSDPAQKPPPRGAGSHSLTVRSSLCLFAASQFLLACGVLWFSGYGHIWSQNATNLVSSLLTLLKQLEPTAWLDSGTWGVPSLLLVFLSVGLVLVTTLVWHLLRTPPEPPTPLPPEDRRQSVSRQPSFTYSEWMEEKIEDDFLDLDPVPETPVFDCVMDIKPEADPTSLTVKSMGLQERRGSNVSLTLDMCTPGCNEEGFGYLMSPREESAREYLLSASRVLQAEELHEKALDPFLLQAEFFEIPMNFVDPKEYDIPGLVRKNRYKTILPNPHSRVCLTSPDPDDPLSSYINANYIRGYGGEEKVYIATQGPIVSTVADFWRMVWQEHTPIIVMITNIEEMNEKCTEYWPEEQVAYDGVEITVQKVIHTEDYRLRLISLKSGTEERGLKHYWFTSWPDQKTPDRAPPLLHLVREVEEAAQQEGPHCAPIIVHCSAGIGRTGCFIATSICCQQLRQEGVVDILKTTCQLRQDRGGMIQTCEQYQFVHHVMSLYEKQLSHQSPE
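Measure: Control-normalized % inhibition with plate pattern correction | Test system: STEP phosphatase, cell-free reaction | Medium: pH 6.0 Bis-Tris with DTT and Tween 20 | Technique: Fluorescence, 480/540 nm | Times: Reaction 20 min, ambient temperature | Doses: Single compound dose of 20 µM, 1% DMSO final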
DNMT1 block: blocks human DNA methyltransferase DNMT1; P26358; DNMT1 molecular beacon, Hinp1I cleavage, fluorescence; inhibition (reported as % activation of signal), % at 10 µM; 360,000 compounds, 0.83% hits; in the data active = inhibition above about 50%
Scp1 inh: inhibitors of human Scp-1 phosphatase; Recombinant Scp1, phosphopeptide, malachite green phosphate absorbance; AID 493091; 340,000 compounds, 0.88% hits; inhibition, % at 20 µM; Q9GZU7;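 active = inhibition above about 50% at 20 µM, limit read from the data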;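 note: plate controls were DMSO wells with enzyme for no effect and wells lacking enzyme for full effect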
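Material – SCP-1 phosphatase catalytic domain, residues 76-261 · Buffer or medium – Acidic Tris acetate buffer with magnesium and detergent · Also added – Phospho 17-mer peptide substrate · Compound – single 20 µM dose, 1% DMSO · Times – 45 min room-temperature reaction, 5 min colour, 30 min stabiliser · Technique – Phosphate-binding colour reagent, absorbance read at 630 nm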
Numbers without * were called inactive; nt = not tested or not shown. In the library only some 1.7% were active in any assay of this set; here they are far more common.

SMILES	LMPTP block	SUMO1-SIM PPI	STEP inh	DNMT1 block	Scp1 inh
O=C(Nc1ccc(C(=O)O)cc1)Nc1ccc([N+](=O)[O-])cc1	0.1	-25.0	-2.5	-0.1	-16.1
CC1CCN(S(=O)(=O)c2cccc(C(=O)Nc3nncs3)c2)CC1	-0.8	6.3	-3.8	1.9	-4.8
CC(=O)N1CCC(=NNc2ccnc3cc(Cl)ccc23)CC1	-1.9	-0.1	-1.3	-6.3	-6.7
COC(=O)c1ccc2c(c1)C(C)(C)C(/C=C/c1ccc(OC)c(OC)c1OC)=[N+]2C	-2.0	-0.1	-5.8	-0.7	96.1*
Cc1cc(C)nc(/N=c2/ssnc2Cl)c1	78.8*	20.3	4.8	-13.9	-3.6
O=C(Nc1ccc(N2CCCCC2)cc1)c1ccc(F)cc1F	-1.8	3.6	3.3	-2.9	-3.8
COc1ccccc1CNc1nc(NCc2ccc(NC(C)=O)cc2)c2sccc2n1	65.1*	2.0	1.7	-12.3	nt
O=C(O)C1Nc2ccc(Br)cc2C2C=CCC12 (configuration not stated)	83.7*	94.1*	94.5*	93.1*	69.2*
COCCN(CC(=O)Nc1cccc(C)c1C)C(=O)c1cc2c(s1)CCC2	5.4	9.4	9.2	39.3	61.1*
CN(C)CCCn1c2c3ccccc3ccc2c2oc(=O)c3ccccc3c21	2.0	-142.3	4.1	77.2*	9.6
C#CCOCCOCCOCCNc1nc(N2CCN(C(=O)CCCCCCCCCCNC(=O)[C@H](CCCCN)n3cc(C)nn3)CC2)nc(N2CCN(C(=O)CCCCCCCCCCNC(=O)[C@@H]([C@H](C)O)n3cc(C)nn3)CC2)n1	-2.6	-154.1	1.4	-70.7	8.2
Cc1ccnc2nc(C(=O)OCC(=O)c3ccc(NC(=O)CC(C)C)cc3)nn12	1.6	0.3	0.6	-7.5	27.5
CC1CN(C(=O)/C(=C/c2ccco2)NC(=O)c2ccccc2)CC(C)O1 (configuration not stated)	1.4	-6.0	-1.1	-0.7	26.0
Cc1nc(S/C(=C/c2ccc(-c3ccc(C(=O)O)cc3)o2)C(=O)O)n[nH]1	0.1	8.1	15.0	27.6	75.5*
C[C@@H]1CN([C@@H](C)CO)C(=O)CCCn2nncc2CO[C@H]1CN(C)Cc1ccc(Oc2ccccc2)cc1	-1.1	2.9	-1.2	1.5	nt
O=[N+]([O-])c1cc(CN2CCOCC2)c2cccnc2c1O	nt	nt	nt	nt	65.7*
CC(C)C(C(=O)O)N1C(=O)/C(=C/C=C/c2ccco2)SC1=S (configuration not stated)	77.6*	108.2*	92.2*	84.5*	96.8*
Cc1ccc(S(=O)(=O)c2cc(Nc3ccccc3)ccc2O)cc1	1.9	-6.6	-1.4	-22.8	-5.8
Cc1ccc(S(=O)(=O)N(C(=O)c2ccncc2)c2ccc(OC(=O)c3ccncc3)c3ccccc23)c(C)c1	2.7	5.0	1.0	-25.4	60.0*
CCOC(=O)C(C#N)C(=N)C1C(=O)OC2CCCCC21 (configuration not stated)	-1.4	0.2	-2.6	0.6	nt
CC1CC(=O)c2c(cc3c(-c4c(O)cc(O)c5c(O)c6c(cc45)OC(C)CC6=O)c(O)cc(O)c3c2O)O1 (configuration not stated)	48.6	64.3*	6.2	80.6*	14.9
Cc1ccsc1-c1nc(C(N)=O)c2[nH]c(=O)n(-c3ccc(Cl)cc3)c2n1	11.2	15.6	1.1	55.4*	6.6
CC(C)(C)c1ccc(C(=O)N2CCC2(C)C(=O)Nc2cccc3ncccc23)cc1 (configuration not stated)	1.0	-1.0	2.7	0.8	nt
O=C1/C(=C/c2ccco2)SC(=S)N1c1cccnc1	74.7*	107.4*	78.8*	99.4*	87.0*
CCOC(=O)C1=C(C)c2ccccc2OC1(CC)C(=O)OCC (configuration not stated)	0.4	-1.8	-0.2	0.1	-6.6
SMILES	LMPTP block	SUMO1-SIM PPI	STEP inh	DNMT1 block	Scp1 inh
Cc1ccc(NC(=O)CN2C(=O)S/C(=C\c3ccc(-c4cccc(C(=O)O)c4C)o3)C2=O)cc1C	81.8*	11.1	68.4*	53.3*	92.0*
O=C(C1=C[C@@H]2[C@H]3C(=O)N(c4cccc(Cl)c4)C(=O)[C@H]3[C@@H](C(=O)c3ccc(Cl)cc3)N2C=C1)c1ccccc1	2.6	-2.5	3.6	68.7*	-9.6
COc1ccc(CC(=O)NCCS(=O)(=O)N2CCN(c3ccc(F)cc3)CC2)cc1OC	0.1	-2.0	2.1	-2.3	-6.3
Cc1cccc(C)c1NC(=O)CSc1nnc(-c2ccco2)c(-c2ccco2)n1	56.8*	50.7*	39.3*	115.7*	77.0*
CN(C)CCNC(=O)c1cccc2nc3c(ccc4ccccc43)nc12	-0.6	-47.2	5.6	61.0*	-0.3
N#Cc1c(SCC(=O)Nc2nccs2)sc2c(O)cc(=O)[nH]c12	31.3	20.2	33.8	42.6	67.6*
COc1cc(/C=C2\C(=O)N(c3ccc(S(N)(=O)=O)cc3)N=C2C)ccc1OC(=O)c1ccco1	35.5	44.8*	27.4	15.5	25.3
COc1ccc(N2Cc3ccccc3C2=O)cc1	-0.9	-0.2	1.7	-0.5	-1.8
CCOc1ccc(OCCCC(=O)N2CCN(S(=O)(=O)c3ccccc3C#N)CC2)cc1	1.9	1.8	2.8	-2.2	-15.2
COc1ccc(C2NC(=O)NC3=C2CCc2ccccc23)cc1 (configuration not stated)	16.6	11.3	8.1	78.7*	-4.2
CC(=O)c1cccc(NC(=O)c2cccc3c(-c4cccc(C(N)=O)c4)coc23)c1	2.3	49.5*	1.4	-4.8	nt
COc1ccc(/C=C2\SC(=S)N(CCC(=O)Nc3ccc(C(=O)O)cc3)C2=O)cc1OC	43.7	14.0	85.4*	30.7	95.3*
O=S(=O)(O)c1ccc(O)c2cc(Nc3ccccc3)ccc12	95.6*	120.2*	99.4*	96.0*	95.8*
O=C(COc1ccc(Cl)cc1Cl)Nc1cccc(-c2ccc(N3CCOCC3)nn2)c1	-0.7	-9.2	0.2	6.5	2.2
CCn1cc(C(=O)O)c(=O)c2cc(F)c(N3CCN(C(=S)NC(=O)c4ccc(OC)cc4)CC3)cc21	67.3*	5.6	6.6	0.9	-9.1
Cc1cccc(NC(=O)CN2C(=O)N/C(=C/c3ccc(C)s3)C2=O)c1	-0.2	-9.2	-4.0	1.1	5.7
CC1(C)CC(N2CCCC2)=CC(=[N+]2CCCCCC2)C1	-0.9	0.5	-0.3	2.2	19.4
Cc1ccsc1C=Nc1ccc(O)cc1	33.5	67.9*	22.6	89.4*	-7.3
CCc1ccc(/C=C2\SC(=S)N(CCCC(=O)Nc3ccc(C(=O)O)cc3)C2=O)cc1	63.9*	-24.1	16.0	0.6	8.6
CCOC(=O)C1=C(C)c2ccccc2N(C(=O)OC)C1(C)C(=O)OCC (configuration not stated)	0.6	2.5	1.5	11.9	98.2*
O=C(COC(=O)c1ccc([N+](=O)[O-])s1)c1ccc[nH]1	0.5	14.1	-6.3	50.2*	15.5
Oc1cc(O)c(CN2CCOCC2)cc1CN1CCOCC1	-0.6	5.3	-3.5	1.8	0.0
CC(C)c1ccc(S(=O)(=O)N2CCN(CC(=O)Nc3ccc(Cl)cc3F)CC2)cc1	1.7	-1.8	2.1	-6.2	2.3

Source: PubChem BioAssay (Sanford-Burnham Center for Chemical Genomics)
